Assay results reported in publication PMC3383025 (Molecular Cancer Therapeutics, 2009).
“And” between values parts separate entries of the source, which are not always exact repeats. Equal entries are not always repeated. Where two headings read alike, the source gives them in different places.

Assays:
[1] = test system: AR protein; assay: Western blot analysis of AR protein; format: cell-based, human; details: LNCaP cells; for AR Protein (% of control): after 24 h of exposure to 1 µmol/L
[2] = test system: CWR22Rv1; assay: Clonogenic survival assay; format: cell-based, human; details: loss of 50% clonogenic ability after 48 h exposure
[3] = test system: VCaP; assay: Clonogenic survival assay; format: cell-based, human; details: loss of 50% clonogenic ability after 48 h exposure
[4] = cited from earlier work
[5] = test system: LNCaP cells; assay: Intracellular free Ca+2; format: cell-based, human; details: for Intracellular free calcium: 10 min after exposure to 1 µmol/L, starting concentration ~40 nmol/L
[6] = test system: MDA-PC-2b; assay: Clonogenic survival assay; format: cell-based, human; details: loss of 50% clonogenic ability after 48 h exposure
[7] = test system: LAPC-4; assay: Clonogenic survival assay; format: cell-based, human; details: loss of 50% clonogenic ability after 48 h exposure
[8] = test system: LNCaP; assay: Clonogenic survival assay; format: cell-based, human; details: for Killing ability LD50: loss of 50% clonogenic ability after 48 h exposure; for CC50: read-out: Cell death of LNCaP LC50
[9] = test system: IRE1-dependent XBP-1 processing; assay: ER stress: IRE1-dependent XBP-1/venus processing, fluorescent cells; format: cell-based, human
[10] = test system: LNCaP cells; details: over the next 18 to 36 hours after return to baseline; cited from earlier work
[11] = test system: total protein synthesis; assay: Total protein synthesis, S35-methionine incorporation; format: cell-based, human; details: LNCaP; at 24 hours post-TG exposure
Outline: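 LNCaP cells were treated for 6 or 24 h (1 µmol/L test compound) and labelled with S³⁵-methionine for 30 min before lysis. Incorporation was measured as TCA-precipitable counts and expressed per cell as percent of incorporation in exponentially growing untreated cells.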

[12] = test system: LNCaP cells; assay: Percentage of cells in cycle, Ki67 flow cytometry; format: cell-based, human; details: TG exposure, untreated 91% ± 2%
[13] = test system: androgen ablation refractory human prostate cancer lines; assay: Clonogenic survival assay, each of the five lines; format: cell-based; details: LNCaP, LAPC-4, VCaP, MDA-PCa-2b, CWR22Rv1
Outline: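 Clonogenic survival of each prostate cancer line after 48 h exposure to a concentration series of test compound. LD₅₀ is the nmol/L concentration causing 50% loss of clonogenic ability.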

[14] = target: rabbit skeletal muscle SERCA pump (Oryctolagus cuniculus, UniProt P04191); assay: SERCA pump activity inhibition; format: biochemical
Sequence of rabbit skeletal muscle SERCA pump (P04191 1-994 isoform P04191-2): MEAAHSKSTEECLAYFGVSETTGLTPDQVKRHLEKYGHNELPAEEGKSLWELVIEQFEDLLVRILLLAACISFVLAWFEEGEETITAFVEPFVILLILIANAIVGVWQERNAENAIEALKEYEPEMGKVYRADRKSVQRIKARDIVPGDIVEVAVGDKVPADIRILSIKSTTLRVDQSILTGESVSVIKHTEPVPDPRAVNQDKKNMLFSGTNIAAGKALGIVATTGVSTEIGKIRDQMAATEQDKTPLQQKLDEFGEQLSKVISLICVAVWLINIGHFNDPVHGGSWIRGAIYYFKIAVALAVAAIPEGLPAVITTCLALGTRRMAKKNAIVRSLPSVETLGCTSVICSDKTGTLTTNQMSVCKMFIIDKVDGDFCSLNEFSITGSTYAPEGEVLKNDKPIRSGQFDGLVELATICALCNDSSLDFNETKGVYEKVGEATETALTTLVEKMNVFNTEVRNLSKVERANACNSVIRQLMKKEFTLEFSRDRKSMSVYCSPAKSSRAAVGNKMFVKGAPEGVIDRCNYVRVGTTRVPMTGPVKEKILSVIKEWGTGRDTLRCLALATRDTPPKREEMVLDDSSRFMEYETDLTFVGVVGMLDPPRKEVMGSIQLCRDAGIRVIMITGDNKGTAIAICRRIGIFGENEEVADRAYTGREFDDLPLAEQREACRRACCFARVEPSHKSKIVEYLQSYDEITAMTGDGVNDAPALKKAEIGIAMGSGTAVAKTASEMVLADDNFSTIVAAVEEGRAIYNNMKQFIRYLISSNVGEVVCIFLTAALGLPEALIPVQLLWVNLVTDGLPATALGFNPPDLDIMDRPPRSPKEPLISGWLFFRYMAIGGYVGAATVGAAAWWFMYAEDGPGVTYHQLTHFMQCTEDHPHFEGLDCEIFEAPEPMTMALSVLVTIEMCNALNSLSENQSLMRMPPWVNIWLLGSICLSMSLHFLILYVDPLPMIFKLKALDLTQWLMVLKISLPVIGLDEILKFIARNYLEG

[15] = test system: AR mRNA; assay: AR mRNA by reverse transcription-PCR; format: cell-based, human; details: LNCaP, LAPC-4 and CWR22Rv1 cells; 1 µmol/L TG, various times
[16] = test system: AR-specific protein synthesis; format: cell-based, human
Outline: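 LNCaP cells exposed to 1 µmol/L test compound for 6 or 24 h, then pulsed with S³⁵-methionine for 30 min before lysis. AR was immunoprecipitated from an aliquot of the labelled total protein with N-20 anti-AR antibody and Protein-A agarose beads, then Western blotted. AR-associated radioactivity was captured on X-ray film and quantitated by imaging.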

Compound | AR Protein (% of control) [1] | Killing ability LD50 [2] | Killing ability LD50 [3] | host toxicity on systemic administration [4] | Intracellular free calcium [5] | Killing ability LD50 [6] | Killing ability LD50 [7] | Killing ability LD50 ([8]; LNCaP) | CC50 ([8]; after 48 h of exposure) | other results
C/C=C(/C)C(=O)O[C@H]1C(C)=C2[C@H]([C@@H]1OC(=O)CCCCCCC)[C@@](C)(OC(C)=O)C[C@H](OC(=O)CCCCCCCCCCCN)[C@@]1(O)[C@H]2OC(=O)[C@@]1(C)O [Analog 12ADT, 8-O-(12-dodecanyl)-8-O-debutanoyl TG] | 14 ± 3 % of control | 85 ± 27 nmol/L | 67 ± 25 nmol/L | cannot be given systemically without host toxicity | 369 ± 23 nmol/L | 95 ± 35 nmol/L | 80 ± 19 nmol/L | 55 ± 12 nmol/L | 55 ± 12 nM | –
leucyl-12ADT [Analog L12ADT] | 8 ± 4 % of control | 34 ± 16 nmol/L | 25 ± 11 nmol/L | – | 414 ± 44 nmol/L | 42 ± 5 nmol/L | 32 ± 9 nmol/L | 14 ± 8 nmol/L | 14 ± 8 nM | cells with IRE1-dependent XBP-1 processing (flow cytometric GFP) ([9]; LNCaP, 500 nmol/L, within 24 h): all cells
C/C=C(/C)C(=O)O[C@H]1C(C)=C2[C@H]([C@@H]1OC(=O)CCCCCCC)[C@@](C)(OC(C)=O)C[C@H](OC(=O)CCC)[C@@]1(O)[C@H]2OC(=O)[C@@]1(C)O [TG, Thapsigargin, reference compound] | 10 ± 2 % of control | 38 ± 9 nmol/L | 20 ± 7 nmol/L | cannot be given systemically without host toxicity | 441 ± 35 nmol/L | 43 ± 12 nmol/L | 25 ± 6 nmol/L | 10 nmol/L and 10 ± 5 nmol/L | – | delayed sustained increase in Cai [10]: > 1 µmol/L; depletion of AR protein ([1]; by 24 hours of TG exposure): 90%; inhibition of general protein synthesis [11]: > 60%; percent of fluorescent (ER-stressed) cells ([9]; XBP-1/venus-transfected LNCaP and CWR22Rv1, 500 µmol/L TG, by 24 hours): > 80%; initial increase in Cai ([5]; from ~40 nmol/L, within minutes): > 300 nmol/L; Ki67+ cells ([12]; 24 hours): 25% ± 8%; Ki67+ cells ([12]; 48 hours): > 10%; LD50 for each of the lines [13]: < 100 nmol/L; CC50 ([8]; Homo sapiens, LNCaP, 48 h): 10 ± 5 nM; IC50 [14]: 13 ± 2 nM; change in AR mRNA [15]: no change; decrease in rate of AR-specific protein synthesis ([16]; LNCaP cells, 1 µmol/L TG): > 90%; inhibition of AR-specific protein synthesis ([16]; LNCaP, at 24 hours post-TG exposure): > 90%
alanyl-12ADT [Analog A12ADT] | 15 ± 4 % of control | 38 ± 11 nmol/L | 23 ± 9 nmol/L | – | 410 ± 45 nmol/L | 40 ± 6 nmol/L | 28 ± 7 nmol/L | 8 ± 4 nmol/L | 8 ± 4 nM | –
C/C=C(/C)C(=O)O[C@H]1C(C)=C2[C@H]([C@@H]1OC(=O)CCCCCCC)[C@@](C)(OC(C)=O)C[C@H](OC(=O)CCCCCCCCCCCNC(=O)C[C@H](N)C(=O)O)[C@@]1(O)[C@H]2OC(=O)[C@@]1(C)O [Analog D12ADT, asparty-12ADT] | 11 ± 6 % of control | 39 ± 7 nmol/L | 70 ± 18 nmol/L | – | 385 ± 40 nmol/L | 51 ± 12 nmol/L | 55 ± 9 nmol/L | 40 ± 12 nmol/L | 40 ± 12 nM | –
